In ChEMBL document CHEMBL1124862 (J Med Chem, 1990):

Assays:
[1] = molecular target: T1, 5-hydroxytryptamine receptor 1B (Rattus norvegicus, UniProt P28564); assay: Inhibitory activity against 5-hydroxytryptamine 1B receptor of rat cortex using [3H]5-HT
How it was run: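 Competition binding in rat cortex membranes, using the radioligand named in each line at a concentration of approximately its K_D.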

[2] = molecular target: T2, 5-hydroxytryptamine receptor 1A (Rattus norvegicus, UniProt P19327); assay: Displacement of [3H]8-OH-DPAT from rat cortex 5-hydroxytryptamine 1A receptor
T2 sequence (P19327 whole entry): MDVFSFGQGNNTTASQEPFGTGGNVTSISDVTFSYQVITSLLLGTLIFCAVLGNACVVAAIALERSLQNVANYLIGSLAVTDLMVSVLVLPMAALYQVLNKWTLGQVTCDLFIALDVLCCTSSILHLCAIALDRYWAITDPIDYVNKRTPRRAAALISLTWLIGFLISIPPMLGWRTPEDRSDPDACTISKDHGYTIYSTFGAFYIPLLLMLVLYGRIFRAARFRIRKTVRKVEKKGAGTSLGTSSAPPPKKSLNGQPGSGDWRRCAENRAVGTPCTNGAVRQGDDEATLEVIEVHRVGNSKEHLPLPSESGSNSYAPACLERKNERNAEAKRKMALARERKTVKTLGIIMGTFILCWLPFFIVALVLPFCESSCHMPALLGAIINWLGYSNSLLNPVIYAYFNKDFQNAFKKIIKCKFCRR

[3] = molecular target: Serotonin 2 (5-HT2) receptor (Rattus norvegicus, UniProt P30994+P08909+P14842); assay: Compound was evaluated for its inhibitory activity against 5-hydroxytryptamine 2 receptor of rat anterior cortex using [3H]ketanserin as the radioligand
[4] = molecular target: T1, 5-hydroxytryptamine receptor 1B; assay: Inhibitory activity against 5-hydroxytryptamine 1B receptor of rat cortex using [3H]5-HT as the radioligand.
Rattus norvegicus = organism: Rattus norvegicus; assay: Effect of direct injection into the PVN (paraventricular medial hypothalamus) of rats on feeding behavior and the inhibition of food intake; assay type: functional
How it was run: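 Seven days later they were food-deprived for 24 h with water available. Each rat received a PVN infusion at 1 μL/min of test agent (16 μg) or 5-HT (32 μg) in 0.9% NaCl, or vehicle. Food eaten over 30 min was weighed. Groups were compared by two-tailed t test, and rats with misplaced cannulae were excluded after histology.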

[5] = molecular target: T1, 5-hydroxytryptamine receptor 1B; assay: Inhibition of Forskolin-stimulated adenylate cyclase activity against 5-hydroxytryptamine 1B receptor of rat substantia nigra; assay type: functional
How it was run: (§1)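 Washed membranes came from guinea pig hippocampus, rat substantia nigra or guinea pig substantia nigra. They were incubated at 30 °C with [α-³²P]ATP, 3 μM forskolin and varying agonist concentrations. The reaction was stopped with 3% SDS. [³²P]cAMP was isolated by two-column chromatography and counted by scintillation, in pmol/mg protein/min. Points were run in triplicate, and EC50 came from at least three experiments.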

5-HT1A receptor = 5-HT1A receptor (Cavia porcellus, UniProt A0A286Y074); assay: Inhibition of Forskolin-stimulated adenylate cyclase activity against 5-hydroxytryptamine 1A receptor of guinea pig hippocampus; assay type: functional, tissue-based; how it was run: as §1
[6] = molecular target: 5-hydroxytryptamine receptor 1D (Cavia porcellus, UniProt Q60484); assay: Inhibition of Forskolin-stimulated adenylate cyclase activity against 5-hydroxytryptamine 1D receptor of guinea pig substantia nigra
How it was run: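 Washed membranes from freshly dissected guinea pig substantia nigra, incubated at 30 °C with [α-³²P]ATP plus 3 μM forskolin and varying agonist concentrations. Reaction stopped with 3% SDS. [³²P]cAMP separated from [³²P]ATP on two columns and counted by liquid scintillation, as pmol/mg protein/min. EC50 from at least three experiments, each in triplicate.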

T1 sequence (P28564 whole entry): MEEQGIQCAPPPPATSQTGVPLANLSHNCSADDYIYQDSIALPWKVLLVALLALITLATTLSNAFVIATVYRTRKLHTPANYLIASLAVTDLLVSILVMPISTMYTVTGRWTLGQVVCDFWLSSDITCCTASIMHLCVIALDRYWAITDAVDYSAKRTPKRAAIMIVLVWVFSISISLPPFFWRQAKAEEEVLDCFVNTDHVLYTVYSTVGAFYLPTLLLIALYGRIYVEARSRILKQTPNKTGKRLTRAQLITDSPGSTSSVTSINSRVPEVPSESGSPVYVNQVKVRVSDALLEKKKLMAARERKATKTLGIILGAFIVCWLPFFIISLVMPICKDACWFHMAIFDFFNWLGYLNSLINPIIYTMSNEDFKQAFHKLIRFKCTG
Chain of 5-hydroxytryptamine receptor 1D (Q60484 whole entry): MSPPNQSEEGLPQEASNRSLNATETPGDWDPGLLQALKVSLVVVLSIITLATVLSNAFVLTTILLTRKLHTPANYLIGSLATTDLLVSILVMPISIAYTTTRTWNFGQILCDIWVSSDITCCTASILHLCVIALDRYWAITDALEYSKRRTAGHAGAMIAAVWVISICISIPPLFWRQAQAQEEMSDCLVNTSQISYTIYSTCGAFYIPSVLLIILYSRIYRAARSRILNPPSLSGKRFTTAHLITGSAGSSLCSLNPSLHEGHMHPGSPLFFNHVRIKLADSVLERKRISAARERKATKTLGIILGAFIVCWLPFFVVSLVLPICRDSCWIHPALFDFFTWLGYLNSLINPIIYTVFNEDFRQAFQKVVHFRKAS

Row | SMILES | IC50 [1] | IC50 [2] | IC50 [3] | also measured
1 | Oc1ccc2[nH]cc(C3=CCNCC3)c2c1 | 1.2 nM | 30 nM | – | –
2 | N#Cc1ccc2[nH]cc(C3=CCNCC3)c2c1 | 0.8 nM | 32 nM | – | –
3 | Fc1ccc2[nH]cc(C3=CCNCC3)c2c1 | 1.9 nM | 65 nM | – | –
4 | CN1CCN(c2nc3cc(C(F)(F)F)ccc3n3cccc23)CC1 | 150 nM | 19 nM | 6800 nM | –
5 | FC(F)(F)c1cccc(N2CCNCC2)c1 | 27 nM | 290 nM | 570 nM | –
6 | Brc1ccc2[nH]cc(C3=CCNCC3)c2c1 | 3.2 nM | 13 nM | – | –
7 | C1=C(c2c[nH]c3ccccc23)CCNC1 | – | 140 nM | – | IC50 [4]: 3.7 nM
8 | FC(F)(F)c1ccc2c(c1)nc(N1CCNCC1)c1cccn12 | 21 nM | 37 nM | > 10000 nM | –
9 | Clc1ccc2[nH]cc(C3=CCNCC3)c2c1 | 3.3 nM | 26 nM | – | –
10 | O=[N+]([O-])c1ccc2[nH]cc(C3=CCNCC3)c2c1 | 3.5 nM | 36 nM | – | –
11 | Oc1ccc2[nH]cc(C3=CCNCC3)c2n1 | 15 nM | 3000 nM | > 10000 nM | g/30min (Rattus norvegicus): 0.12; EC50 [5]: 56 nM; EC50 (5-HT1A receptor): > 10000 nM
12 | COc1ccc2[nH]cc(C3=CCNCC3)c2c1 [RU-24969] | 2 nM | – | – | –
13 | NCCc1c[nH]c2ccc(O)cc12 [SEROTONIN] | – | – | – | g/30min (Rattus norvegicus): 1.15; EC50 [6]: 16 nM
